Source: PubChem BioAssay (several laboratories)
Shown are actives, neighbours in structure and some others; about 29% of the full set was active somewhere.
CYP2C9 act: increases human cytochrome P450 2C9 activity | recombinant CYP2C9, luciferin-H conversion, luminescence; active compounds read high; factor 1 = untreated enzyme, 0 = blocked | activation factor at 5 µM | 96,000 compounds, 1.4% hits | AID 1024;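 active = activation factor of 2 or more for CYP2C9 at a 5 µM dose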
Target sequence (P11712 whole entry, looked up): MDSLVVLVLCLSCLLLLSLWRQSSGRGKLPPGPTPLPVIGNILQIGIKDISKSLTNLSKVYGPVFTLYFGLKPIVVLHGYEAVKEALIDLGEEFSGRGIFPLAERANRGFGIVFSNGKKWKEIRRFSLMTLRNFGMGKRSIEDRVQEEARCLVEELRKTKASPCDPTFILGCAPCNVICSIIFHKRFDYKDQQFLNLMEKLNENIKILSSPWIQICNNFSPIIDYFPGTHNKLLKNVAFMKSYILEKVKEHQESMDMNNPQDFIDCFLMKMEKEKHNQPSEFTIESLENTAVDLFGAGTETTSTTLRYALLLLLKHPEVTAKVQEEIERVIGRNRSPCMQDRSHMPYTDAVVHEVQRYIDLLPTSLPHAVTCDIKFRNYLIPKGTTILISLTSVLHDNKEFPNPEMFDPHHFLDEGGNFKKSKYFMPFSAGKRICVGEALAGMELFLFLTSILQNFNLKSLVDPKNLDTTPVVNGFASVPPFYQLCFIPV
Ecoli tolC: blocks growth of E. coli BW25113 tolC mutant | OD615 | growth inhibition, % at 10 µM (by protocol) | 65,000 compounds, 2.2% hits | AID 573;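 active = growth inhibition at or above a cutoff equal to the mean over every tested compound plus 3 SD, cut at about 60% in these data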;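 also: growth measured after 20 h incubation at 37 °C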
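Test system: E. coli BW25113 ΔtolC::kan bacteria | Medium: Kanamycin-containing LB broth (50 µg/mL) | Dosing: One dose of 10 µM final | Times: 20 h incubation with compound, 37 °C | Detection: Optical density read at 615 nm | Read-out basis: Percent growth inhibition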
Ecoli WT expand: E. coli BW25113 growth inhibition, expanded screen; 98,000 compounds, 0.15% hits; AID 710; OD600 absorbance; growth inhibition, % at 100 µM;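 active = growth inhibition above about 50% at one test dose, limit read from the data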;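 also: growth measured after 20 h incubation at 37 °C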
CYP2C19 inh: blocks human cytochrome P450 2C19. inhibition, % at 5 µM. CYP2C19 Supersomes, luciferin-H EGE luminescence, 30 min. 96,000 compounds, 21% hits. P33261. AID 778;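 active = CYP2C19 inhibition above a set limit at 5 µM in the primary screen, cut at about 50% in these data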
CYP2C19 act: increases human CYP2C19 enzyme activity; recombinant CYP2C19, luciferin-H EGE luminescence; active compounds read high; 0 = fully inhibited enzyme, 1 = untreated enzyme; activation factor at 5 µM; 96,000 tested, under 10 active;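 active = activation factor of at least 2 at 5 µM in the primary screen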
CYP2C9 inh: inhibitors of human CYP2C9 | inhibition, % at 5 µM | AID 777 | 96,000 compounds, 20% hits | CYP2C9 Supersomes, luciferin-H conversion, luminescence | P11712;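 active = blocking of liver enzyme CYP2C9 beyond about 50% at 5 µM, limit read from the data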
A number is an active result.

For Cc1ccc(NC(=O)c2ccccc2O)cc1 the results were Ecoli tolC 91.8 and Ecoli WT expand inactive.
`CCCN1C(=O)C(O)(CC(=O)c2ccc3c(c2)OCCO3)c2ccccc21` (stereo not given) gave CYP2C9 act inactive, Ecoli tolC inactive, Ecoli WT expand inactive, CYP2C19 inh 75.6, CYP2C19 act inactive and CYP2C9 inh inactive.
For COc1ccc(-n2nc3c(c2NC(=O)c2ccc(Br)cc2)CS(=O)C3)cc1 (stereo not given) the results were CYP2C9 act inactive, Ecoli tolC inactive, Ecoli WT expand inactive, CYP2C19 inh inactive, CYP2C19 act inactive and CYP2C9 inh inactive.
Screening Cc1nc2ccccc2c(=O)n1C1CCCCCC1 returned CYP2C9 act inactive, Ecoli tolC inactive, Ecoli WT expand inactive, CYP2C19 inh 58, CYP2C19 act inactive and CYP2C9 inh inactive.
CCN(CC)S(=O)(=O)c1ccc2oc(C(=O)O)c(C)c2c1 was read as CYP2C9 act inactive, Ecoli tolC inactive, Ecoli WT expand inactive, CYP2C19 inh inactive, CYP2C19 act inactive and CYP2C9 inh 77.
For C=CCc1cccc2cc(C(=O)NC3=C(C#N)CCC3)c(=O)oc12 the results were CYP2C9 act inactive, Ecoli WT expand inactive, CYP2C19 inh inactive, CYP2C19 act inactive and CYP2C9 inh inactive.
`CC1CCN(S(=O)(=O)c2cccc(C(=O)O)c2)CC1` gave CYP2C9 act inactive, Ecoli WT expand inactive, CYP2C19 inh inactive, CYP2C19 act inactive and CYP2C9 inh inactive.
`CCOC(=O)C1=C(C)N=C2SC(CC)C(=O)N2C1c1cccc(F)c1` (stereo not given) gave CYP2C9 act inactive, Ecoli tolC inactive, Ecoli WT expand inactive, CYP2C19 inh 90.9, CYP2C19 act inactive and CYP2C9 inh 75.3.
For O=C(CCS(=O)(=O)Cc1ccccc1)Nc1nc2c(s1)CCCC2 the results were CYP2C9 act inactive, Ecoli tolC inactive, Ecoli WT expand inactive, CYP2C19 inh inactive, CYP2C19 act inactive and CYP2C9 inh inactive.
For CC(C)NC(=O)c1ccc(OC2CSC2)cc1 the results were CYP2C9 act inactive, Ecoli WT expand inactive, CYP2C19 inh inactive, CYP2C19 act inactive and CYP2C9 inh inactive.
O=C(O)c1cc(N2C(=O)C3CC=CCC3C2=O)ccc1NCc1cccnc1 (stereo not given) was read as CYP2C9 act inactive, Ecoli WT expand inactive, CYP2C19 inh inactive, CYP2C19 act inactive and CYP2C9 inh inactive.
CNc1oc(-c2cccs2)nc1C#N was read as CYP2C9 act inactive, Ecoli tolC inactive, Ecoli WT expand inactive, CYP2C19 inh inactive, CYP2C19 act inactive and CYP2C9 inh inactive.
Screening Cn1c(=O)c2[nH]c(N3CCOCC3)nc2n(-c2ccccc2)c1=O returned CYP2C9 act inactive, Ecoli WT expand inactive, CYP2C19 inh inactive, CYP2C19 act inactive and CYP2C9 inh inactive.
Screening COc1ccc2cc(C(c3nnnn3C(C)(C)C)N3CCc4ccccc4C3)c(=O)[nH]c2c1 (stereo not given) returned CYP2C9 act inactive, Ecoli tolC inactive, Ecoli WT expand inactive, CYP2C19 inh 65.0, CYP2C19 act inactive and CYP2C9 inh 94.0.
CCCCCSc1nnc2c(n1)OC(C)N(C(C)=O)c1ccccc1-2 (stereo not given) was read as CYP2C9 act inactive, Ecoli tolC inactive, Ecoli WT expand inactive, CYP2C19 inh inactive, CYP2C19 act inactive and CYP2C9 inh inactive.
Screening O=C(CSc1nc(-c2ccc(F)cc2)cs1)NC(=O)NCc1ccco1 returned CYP2C9 act inactive, Ecoli tolC inactive, Ecoli WT expand inactive, CYP2C19 inh inactive, CYP2C19 act inactive and CYP2C9 inh inactive.
For COc1cccc(NC(=S)NCCC(c2ccccc2)c2ccccc2)c1 the results were CYP2C9 act inactive, Ecoli WT expand inactive, CYP2C19 inh 55.0, CYP2C19 act inactive and CYP2C9 inh 68.3.
Screening Cc1cccc(N2C(=O)C3C4CC(C(Br)C4Br)C3C2=O)n1 (stereo not given) returned CYP2C9 act inactive, Ecoli WT expand inactive, CYP2C19 inh inactive, CYP2C19 act inactive and CYP2C9 inh inactive.
